Laboratory results published in ChEMBL document CHEMBL3526153, “Metabolism of gambogic acid in rats: a rare intestinal metabolic pathway responsible for its final disposition” (Drug Metab Dispos, 2011).

Key:
[1] = Drug level in Sprague-Dawley rat gut treated with gambogic acid at 4 mg/kg, iv; assay type: ADME, organism-based; set-up: dose 4 mg/kg, route intravenous; conditions: in vivo
[2] = Drug level in intestine (unknown origin) treated with gambogic acid; assay type: ADME, tissue-based
Procedure, shortened: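 Intestinal contents from undosed rats homogenized in 5 mL water. 100 μL of 1.0 mg/mL GA solution added, incubated about 24 h at 37 °C, duplicate. 1.0 mL extracted with ethyl acetate. LC-MS/MS with negative ESI, SIM at m/z 709.3 plus full and product-ion scans, acetonitrile gradient 50–90%.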

[3] = Retention time of the compound in Sprague-Dawley rat feces treated with gambogic acid at 4 mg/kg, iv measured over 24 hrs by LC-DAD-MS/MS analysis; assay type: ADME, organism-based; set-up: dose 4 mg/kg, route intravenous; conditions: in vivo
Procedure, shortened: (§1)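 SD rats (250 ± 20 g), n=4, given GA 4 mg/kg i.v. via tail vein in 2 mL; feces pooled 0–24 h and stored at −20 °C. Feces (0.6 g) homogenized in 50% acetonitrile, sonicated, centrifuged, filtered, then ethyl acetate extraction. Analysed by C18 LC-DAD-MS/MS (gradient 38–80% acetonitrile, 10 mM ammonium acetate, 40 °C), negative ESI.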

[4] = Drug level in rat liver microsomes assessed as CYP450-mediated compound formation treated with gambogic acid at 50 uM preincubated for 10 mins followed by NADPH addition measured after 1 hr by LC-DAD-MS/MS analysis; assay type: ADME
Procedure, shortened: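 GA 50 µM with rat liver microsomes 1.0 mg/mL in 0.1 M PBS pH 7.4, pre-incubated 10 min at 37 °C. Started with NADPH (6.0 mM final) and run 1 h at 37 °C. Controls lacked NADPH or microsomes; duplicate. Stopped with ice-cold acetonitrile, centrifuged, supernatant dried and reconstituted. Isocratic LC (65% acetonitrile), negative-ion ESI MS/MS.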

Plasma = assay: Drug level in Sprague-Dawley rat plasma treated with gambogic acid at 4 mg/kg, iv measured over 4 hrs by LC-DAD-MS/MS analysis; assay type: ADME, organism-based; set-up: dose 4 mg/kg, route intravenous; conditions: in vivo
Procedure, shortened: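 Six SD rats given GA 4 mg/kg i.v. via tail vein. Tail blood taken into heparin at 0.033–4 h; plasma separated at 3000 × g, 4 °C, and pooled 0–4 h. 1 mL extracted with 4 mL ethyl acetate, dried, reconstituted. Isocratic 68% acetonitrile, LC-MS/MS in negative ESI.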

[5] = Drug level in Sprague-Dawley rat feces treated with gambogic acid at 4 mg/kg, iv measured over 24 hrs by LC-DAD-MS/MS analysis; assay type: ADME, organism-based; set-up: dose 4 mg/kg, route intravenous; conditions: in vivo; procedure, shortened: as §1
[6] = Drug level in PBS buffer treated with gambogic acid at 50 uM preincubated for 10 mins followed by NADPH addition measured after 1 hr by LC-DAD-MS/MS analysis in absence of liver microsomes; assay type: physicochemical
Procedure, shortened: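 Control incubation with no microsomes: GA 50 μM (added in 5.0 μL acetonitrile) in 0.1 M PBS pH 7.4, 1.0 mL, preincubated 10 min at 37 °C with shaking. NADPH added to 6.0 mM final, then 1 h at 37 °C, duplicate. Stopped with ice-cold acetonitrile, centrifuged, supernatant dried under N2, reconstituted in mobile phase. LC-MS/MS with negative ESI, isocratic 65% acetonitrile.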

[7] = Retention time of the compound in Sprague-Dawley rat bile treated with gambogic acid at 4 mg/kg, iv measured over 24 hrs by LC-DAD-MS/MS analysis; assay type: ADME, organism-based; set-up: dose 4 mg/kg, route intravenous; conditions: in vivo
Procedure, shortened: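 SD rats, n=4, bile-duct cannulated under chloral hydrate and allowed 1 h recovery. GA 4 mg/kg i.v.; bile collected on ice, pooled 0–24 h. C18 LC-DAD-MS/MS at 0.25 mL/min with acetonitrile gradient (38% to 80%) in 10 mM ammonium acetate, 40 °C, negative ESI.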

| Drug metabolism [1] | Drug metabolism [2] | Retention_time [3] | Drug metabolism [4] | Drug metabolism (Plasma) | Drug metabolism [5] | Drug metabolism [6] | Retention_time [7] | Structure (SMILES) |
| --- | --- | --- | --- | --- | --- | --- | --- | --- |
| metabolite_detected | metabolite_detected | 19.4 min |  |  |  |  |  | CC(C)=CCC[C@]1(C)C=Cc2c(O)c3c(c(CC=C(C)C)c2O1)O[C@]12C(C3=O)[C@@H](S(=O)(=O)O)[C@@H]3C[C@H]1C(C)(C)O[C@@]2(C/C=C(/C)C(=O)O)C3=O (some centres not stated) |
| metabolite_detected | metabolite_detected | 16.9 min |  |  |  |  |  | CC(C)=CCC[C@]1(C)C=Cc2c(O)c3c(c(CC=C(C)C)c2O1)O[C@]12C(C3=O)[C@H](S(=O)(=O)O)[C@@H]3C[C@H]1C(C)(C)O[C@@]2(C/C=C(/C)C(=O)O)C3=O (some centres not stated) |
|  |  |  | metabolite_detected | metabolite_detected | metabolite_detected | metabolite_detected | 39.5 min | CC(C)=CCC[C@]1(C)C=Cc2c(O)c3c(c(CC=C(C)C)c2O1)O[C@]12C(C3=O)C(O)[C@@H]3C[C@H]1C(C)(C)O[C@@]2(C/C=C(/C)C(=O)O)C3=O (some centres not stated) |
|  |  |  |  |  |  |  | 38.7 min | CC(C)=CCC[C@]1(C)C=Cc2c(O)c3c(c(CC=C(C)C)c2O1)O[C@]12C(C3=O)C(O[C@@H]3O[C@H](CO)[C@@H](O)[C@H](O)[C@H]3O)[C@@H]3C[C@H]1C(C)(C)O[C@@]2(C/C=C(/C)C(=O)O)C3=O (some centres not stated) |
